Results: ChEMBL document CHEMBL1687785, “ampG gene of Pseudomonas aeruginosa and its role in β-lactamase expression” (2010)
Converted amounts (≈) assume the structure as drawn.

Experiments:
Format in all cases: functional
Escherichia coli = assay: Antimicrobial activity against gentamycin resistant Escherichia coli SNO301-1 harboring pEC1C carrying ampC, ampR from Enterobacter cloacae after 16 to 20 hrs by broth microdilution method
How it was run: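 CLSI broth microdilution: serial 2-fold β-lactam dilutions in Mueller-Hinton broth, inoculum about 10^4 cells from starter cultures at OD600 0.5; MIC read as lowest concentration preventing growth after 16 to 20 h at 37°C; triplicate determinations.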

Pseudomonas aeruginosa [1] = assay: Antimicrobial activity against Pseudomonas aeruginosa PAO1 after 16 to 20 hrs by broth microdilution method
How it was run: (§1)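 CLSI broth microdilution: 2-fold serial antibiotic dilutions in Mueller-Hinton broth, inoculated with about 10^4 cells per 100 μl from starter cultures grown to OD600 0.5. MIC is the lowest concentration preventing growth after 16-20 h at 37°C. Triplicate.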

Pseudomonas aeruginosa [2] = assay: Antimicrobial activity against ampGh1 deficient Pseudomonas aeruginosa PAO1 after 16 to 20 hrs by broth microdilution method
How it was run: (§2)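 CLSI broth microdilution in Mueller-Hinton broth, serial 2-fold antibiotic dilutions. Inoculum about 10^4 cells per well, taken from starter cultures grown to OD600 0.5. MIC was the lowest antibiotic concentration preventing growth after 16 to 20 h at 37°C. Each MIC was determined in triplicate.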

Pseudomonas aeruginosa [3] = assay: Antimicrobial activity against ampG, ampGh1 deficient Pseudomonas aeruginosa PAO1 after 16 to 20 hrs by broth microdilution method; how it was run: as §2
Pseudomonas aeruginosa [4] = assay: Antimicrobial activity against ampG, ampGh1 deficient Pseudomonas aeruginosa PAK after 16 to 20 hrs by broth microdilution method; how it was run: as §2
Pseudomonas aeruginosa [5] = assay: Antimicrobial activity against Pseudomonas aeruginosa PAK after 16 to 20 hrs by broth microdilution method; how it was run: as §1
Pseudomonas aeruginosa [6] = assay: Antimicrobial activity against ampD, ampDh2, ampDh3 and ampG deficient Pseudomonas aeruginosa PAO1 harboring pUCP24 conferring resistance to gentamycin after 16 to 20 hrs by broth microdilution method; how it was run: as §2
Pseudomonas aeruginosa [7] = assay: Antimicrobial activity against ampD, ampDh2, ampDh3 and ampGh1 deficient Pseudomonas aeruginosa PAO1 after 16 to 20 hrs by broth microdilution method; how it was run: as §2
Pseudomonas aeruginosa [8] = assay: Antimicrobial activity against ampD, ampDh2, ampDh3 and ampG deficient Pseudomonas aeruginosa PAO1 after 16 to 20 hrs by broth microdilution method; how it was run: as §2
Pseudomonas aeruginosa [9] = assay: Antimicrobial activity against ampG, ampGh1 deficient Pseudomonas aeruginosa PAO1 after 16 to 20 hrs by broth microdilution method in presence of 120 uM carbonyl cyanide m-chlorophenyl-hydrazone
How it was run: (§3)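 CLSI broth microdilution in Mueller-Hinton broth with serial antibiotic dilutions. CCCP was added from a 10 mM DMSO stock to 120 μM final, then the bacterial culture was added as inoculum (about 10^4 cells from OD600 0.5 starter cultures). MIC was the lowest concentration preventing growth after 16 to 20 h at 37°C, run in triplicate.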

Pseudomonas aeruginosa [10] = assay: Antimicrobial activity against ampG deficient Pseudomonas aeruginosa PAO1 harboring pUCP24 conferring resistance to gentamycin after 16 to 20 hrs by broth microdilution method in presence of 120 uM carbonyl cyanide m-chlorophenyl-hydrazone; how it was run: as §3
Pseudomonas aeruginosa [11] = assay: Antimicrobial activity against ampG deficient Pseudomonas aeruginosa PAK after 16 to 20 hrs by broth microdilution method in presence of 120 uM carbonyl cyanide m-chlorophenyl-hydrazone; how it was run: as §3
Pseudomonas aeruginosa [12] = assay: Antimicrobial activity against ampG deficient Pseudomonas aeruginosa PAK harboring pUCP24 conferring resistance to gentamycin after 16 to 20 hrs by broth microdilution method in presence of 120 uM carbonyl cyanide m-chlorophenyl-hydrazone; how it was run: as §3
Pseudomonas aeruginosa [13] = assay: Antimicrobial activity against ampG deficient Pseudomonas aeruginosa PAK harboring pZY0901 conferring resistance to gentamycin after 16 to 20 hrs by broth microdilution method in presence of 120 uM carbonyl cyanide m-chlorophenyl-hydrazone; how it was run: as §3
Pseudomonas aeruginosa [14] = assay: Antimicrobial activity against ampD, ampDh2, ampDh3 and ampGh1 deficient Pseudomonas aeruginosa PAO1 after 16 to 20 hrs by broth microdilution method in presence of 120 uM carbonyl cyanide m-chlorophenyl-hydrazone; how it was run: as §3
Pseudomonas aeruginosa [15] = assay: Antimicrobial activity against Pseudomonas aeruginosa isolate 1 obtained from cystic fibrosis patients after 16 to 20 hrs by broth microdilution method; how it was run: as §1
Pseudomonas aeruginosa [16] = assay: Antimicrobial activity against Pseudomonas aeruginosa isolate 2 obtained from cystic fibrosis patients after 16 to 20 hrs by broth microdilution method in presence of 120 uM carbonyl cyanide m-chlorophenyl-hydrazone; how it was run: as §3
Pseudomonas aeruginosa [17] = assay: Antimicrobial activity against Pseudomonas aeruginosa isolate 4 obtained from cystic fibrosis patients after 16 to 20 hrs by broth microdilution method in presence of 120 uM carbonyl cyanide m-chlorophenyl-hydrazone; how it was run: as §3
Pseudomonas aeruginosa [18] = assay: Antimicrobial activity against Pseudomonas aeruginosa isolate 4 obtained from cystic fibrosis patients after 16 to 20 hrs by broth microdilution method; how it was run: as §2
Pseudomonas aeruginosa [19] = assay: Antimicrobial activity against Pseudomonas aeruginosa isolate 5 obtained from cystic fibrosis patients after 16 to 20 hrs by broth microdilution method in presence of 120 uM carbonyl cyanide m-chlorophenyl-hydrazone; how it was run: as §3
Pseudomonas aeruginosa [20] = assay: Antimicrobial activity against Pseudomonas aeruginosa isolate 6 obtained from cystic fibrosis patients after 16 to 20 hrs by broth microdilution method; how it was run: as §2
Pseudomonas aeruginosa [21] = assay: Antimicrobial activity against Pseudomonas aeruginosa isolate 7 obtained from cystic fibrosis patients after 16 to 20 hrs by broth microdilution method in presence of 120 uM carbonyl cyanide m-chlorophenyl-hydrazone; how it was run: as §3
Pseudomonas aeruginosa [22] = assay: Antimicrobial activity against Pseudomonas aeruginosa isolate 8 obtained from cystic fibrosis patients after 16 to 20 hrs by broth microdilution method; how it was run: as §2
Pseudomonas aeruginosa [23] = assay: Antimicrobial activity against Pseudomonas aeruginosa isolate 9 obtained from cystic fibrosis patients after 16 to 20 hrs by broth microdilution method in presence of 120 uM carbonyl cyanide m-chlorophenyl-hydrazone; how it was run: as §3
Pseudomonas aeruginosa [24] = assay: Antimicrobial activity against Pseudomonas aeruginosa isolate 10 obtained from cystic fibrosis patients after 16 to 20 hrs by broth microdilution method in presence of 120 uM carbonyl cyanide m-chlorophenyl-hydrazone
How it was run: (§4)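 CLSI broth microdilution in Mueller-Hinton broth with CCCP added from a 10 mM DMSO stock to 120 μM final, alongside 2-fold serial antibiotic dilutions. Inoculum from starter cultures grown to OD600 0.5. MIC is the lowest concentration preventing growth after 16-20 h at 37°C. Triplicate.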

Pseudomonas aeruginosa [25] = assay: Antimicrobial activity against Pseudomonas aeruginosa isolate 11 obtained from cystic fibrosis patients after 16 to 20 hrs by broth microdilution method in presence of 120 uM carbonyl cyanide m-chlorophenyl-hydrazone; how it was run: as §4
Pseudomonas aeruginosa [26] = assay: Antimicrobial activity against Pseudomonas aeruginosa isolate 11 obtained from cystic fibrosis patients after 16 to 20 hrs by broth microdilution method; how it was run: as §1
Pseudomonas aeruginosa [27] = assay: Antimicrobial activity against Pseudomonas aeruginosa isolate 15 obtained from cystic fibrosis patients after 16 to 20 hrs by broth microdilution method in presence of 120 uM carbonyl cyanide m-chlorophenyl-hydrazone; how it was run: as §4
Pseudomonas aeruginosa [28] = assay: Antimicrobial activity against Pseudomonas aeruginosa isolate 15 obtained from cystic fibrosis patients after 16 to 20 hrs by broth microdilution method; how it was run: as §1
Pseudomonas aeruginosa [29] = assay: Antimicrobial activity against Pseudomonas aeruginosa isolate 17 obtained from cystic fibrosis patients after 16 to 20 hrs by broth microdilution method in presence of 120 uM carbonyl cyanide m-chlorophenyl-hydrazone; how it was run: as §3
Pseudomonas aeruginosa [30] = assay: Antimicrobial activity against Pseudomonas aeruginosa isolate 18 obtained from cystic fibrosis patients after 16 to 20 hrs by broth microdilution method in presence of 120 uM carbonyl cyanide m-chlorophenyl-hydrazone; how it was run: as §3
Pseudomonas aeruginosa [31] = assay: Antimicrobial activity against Pseudomonas aeruginosa isolate 18 obtained from cystic fibrosis patients after 16 to 20 hrs by broth microdilution method; how it was run: as §2

Question: CC1(C)S[C@@H]2[C@H](NC(=O)[C@H](N)c3ccccc3)C(=O)N2[C@H]1C(=O)O [AMPICILLIN] was tested. Which MIC (Escherichia coli) did it give?
Answer: Its MIC is 1020 µg/mL (≈ 2930 µM).

Question: What about the MIC (Pseudomonas aeruginosa [1]) of the same compound?
Answer: Its MIC is 256 µg/mL (≈ 733 µM).

Question: And the MIC (Pseudomonas aeruginosa [2])?
Answer: The MIC was 256 µg/mL (≈ 733 µM).

Question: And the MIC (Pseudomonas aeruginosa [3])?
Answer: Its MIC is 32 µg/mL (≈ 91.6 µM).

Question: What about the MIC (Pseudomonas aeruginosa [4]) of the same compound?
Answer: The MIC was 32 µg/mL (≈ 91.6 µM).

Question: And the MIC (Pseudomonas aeruginosa [5])?
Answer: The MIC was 512 µg/mL (≈ 1470 µM).

Question: What about the MIC (Pseudomonas aeruginosa [6]) of the same compound?
Answer: The MIC was 16 µg/mL (≈ 45.8 µM).

Question: And the MIC (Pseudomonas aeruginosa [7])?
Answer: The MIC was 1020 µg/mL (≈ 2930 µM).

Question: And the MIC (Pseudomonas aeruginosa [8])?
Answer: Its MIC is 16 µg/mL (≈ 45.8 µM).

Question: What about the MIC (Pseudomonas aeruginosa [9]) of the same compound?
Answer: The MIC was 32 µg/mL.

Question: What about the MIC (Pseudomonas aeruginosa [10]) of the same compound?
Answer: The MIC was 32 µg/mL.

Question: What about the MIC (Pseudomonas aeruginosa [11]) of the same compound?
Answer: Its MIC is 32 µg/mL.

Question: And the MIC (Pseudomonas aeruginosa [12])?
Answer: Its MIC is 32 µg/mL.

Question: What about the MIC (Pseudomonas aeruginosa [13]) of the same compound?
Answer: The MIC was 32 µg/mL.

Question: And the MIC (Pseudomonas aeruginosa [14])?
Answer: Its MIC is 64 µg/mL.

Question: What about the MIC (Pseudomonas aeruginosa [15]) of the same compound?
Answer: Its MIC is 512 µg/mL (≈ 1470 µM).

Question: And the MIC (Pseudomonas aeruginosa [16])?
Answer: The MIC was 256 µg/mL.

Question: And the MIC (Pseudomonas aeruginosa [17])?
Answer: Its MIC is 512 µg/mL.

Question: What about the MIC (Pseudomonas aeruginosa [18]) of the same compound?
Answer: Its MIC is 512 µg/mL (≈ 1470 µM).

Question: What about the MIC (Pseudomonas aeruginosa [19]) of the same compound?
Answer: Its MIC is 512 µg/mL.

Question: What about the MIC (Pseudomonas aeruginosa [20]) of the same compound?
Answer: The MIC was greater than 1020 µg/mL.

Question: What about the MIC (Pseudomonas aeruginosa [21]) of the same compound?
Answer: Its MIC is 8 µg/mL.

Question: What about the MIC (Pseudomonas aeruginosa [22]) of the same compound?
Answer: The MIC was 256 µg/mL (≈ 733 µM).

Question: And the MIC (Pseudomonas aeruginosa [23])?
Answer: Its MIC is 8 µg/mL.

Question: What about the MIC (Pseudomonas aeruginosa [24]) of the same compound?
Answer: The MIC was 8 µg/mL.

Question: What about the MIC (Pseudomonas aeruginosa [25]) of the same compound?
Answer: Its MIC is 8 µg/mL.

Question: What about the MIC (Pseudomonas aeruginosa [26]) of the same compound?
Answer: The MIC was 512 µg/mL (≈ 1470 µM).

Question: And the MIC (Pseudomonas aeruginosa [27])?
Answer: The MIC was 8 µg/mL.

Question: And the MIC (Pseudomonas aeruginosa [28])?
Answer: Its MIC is greater than 1020 µg/mL.

Question: What about the MIC (Pseudomonas aeruginosa [29]) of the same compound?
Answer: Its MIC is 8 µg/mL.

Question: What about the MIC (Pseudomonas aeruginosa [30]) of the same compound?
Answer: Its MIC is 256 µg/mL.

Question: And the MIC (Pseudomonas aeruginosa [31])?
Answer: Its MIC is 256 µg/mL (≈ 733 µM).
